# Compounds with a hit are over-represented: about 4.1% of the library has one in this group of screens.
# RGS4 inh – human RGS4 inhibition. P49798. HEK293 M3R/RGS4 inducible, Fluo-4 calcium flux; stronger effect = higher value; triggered by carbachol at its EC20. B-score at 10 µM. actives 0.45% (n = 310,000);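 active = B-score, a plate-corrected calcium signal, over three deviations above library mean, with baseline fluorescence within five deviations of library mean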;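 note: RGS4 expression induced by doxycycline in cells with stable M3 receptor; B-score is computed from the integrated fluorescence ratio over baseline after carbachol; higher B-score means a larger calcium signal and so more RGS4 inhibition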
# Target sequence (P49798 whole entry, looked up): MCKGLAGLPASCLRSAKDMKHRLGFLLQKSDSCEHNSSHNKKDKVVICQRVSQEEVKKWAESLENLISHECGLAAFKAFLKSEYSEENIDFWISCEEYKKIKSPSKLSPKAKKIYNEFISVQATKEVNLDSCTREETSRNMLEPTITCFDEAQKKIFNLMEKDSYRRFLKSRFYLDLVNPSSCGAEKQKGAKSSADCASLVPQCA
# MrgX1 allo act – human MrgX1 positive allosteric modulation, primary screen | MrgX1-HEK293, Fluo-4 calcium flux, FDSS; stronger effect = higher value | actives 0.63% (n = 310,000) | Q96LB2 | B-score at 10 µM;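 active = plate-corrected calcium response at least 3 library SD above typical, normal starting fluorescence, not activating the receptor alone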;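 note: compound read alongside a low EC10 to EC30 dose of BAM8-22 agonist; peak minus trough fluorescence over baseline measured at the second addition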
# Target sequence (Q96LB2 whole entry, looked up): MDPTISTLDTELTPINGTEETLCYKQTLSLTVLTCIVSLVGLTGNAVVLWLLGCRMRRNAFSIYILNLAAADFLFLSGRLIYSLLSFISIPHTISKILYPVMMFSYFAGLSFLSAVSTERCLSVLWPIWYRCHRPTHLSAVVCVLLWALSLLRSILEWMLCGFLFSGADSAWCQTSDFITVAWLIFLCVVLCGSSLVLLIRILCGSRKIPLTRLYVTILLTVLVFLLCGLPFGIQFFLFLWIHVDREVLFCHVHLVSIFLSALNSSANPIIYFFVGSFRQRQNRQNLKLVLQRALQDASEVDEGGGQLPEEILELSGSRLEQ
# MrgX1 antag – human MrgX1 receptor antagonism, primary screen; B-score at 10 µM; actives 1.3% (n = 310,000); MRGX1-HEK293 calcium flux, Fluo-4, BAM8-22 antagonism; stronger effect = lower value; Q96LB2;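 active = calcium-response B-score plate-corrected more than 3 library SD below zero, starting fluorescence within 5 deviations, no agonist response on first addition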;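 note: peak minus trough fluorescence over baseline after final BAM8-22 challenge near maximal dose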
# Kir21 block – Kir2.1 (mouse) channel inhibition. P35561. HEK293-Kir2.1, FluxOR thallium flux fluorescence; stronger effect = lower value. B-score at 10 µM. actives 0.85% (n = 310,000). AID 1672;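 active = fluorescence ratio B-score at or below minus 3 SD of library scores, with starting-brightness B-score within 2 SD, cut at about -4.2 in these data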;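 note: channel flux triggered by added potassium and thallium sulfate stimulus; B-score of peak minus minimum fluorescence over baseline after thallium stimulus; more negative B-score means stronger Kir2.1 block with less thallium influx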
# RGS4 pot – RGS4 potentiation or activation; HEK293 M3R/inducible RGS4, carbachol calcium flux Fluo4; stronger effect = lower value; actives 0.92% (n = 310,000); B-score at 10 µM; AID 463111;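 active = B-score of the integrated calcium signal more than 4 SD below the library mean, with starting fluorescence not abnormally high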;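 note: negative B-score means reduced calcium response which marks RGS4 activation or potentiation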
#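 Assay system: HEK293 FlpIn-TREx cells, stable M3R, doxycycline-inducible RGS4 / Probe or stimulus: carbachol, ECmax concentration / Times: overnight RGS4 induction, 30 min dye load 37 °C, 20 min compound RT / Signal: kinetic calcium fluorescence imaging with Fluo4-AM dye, 2 µM / Measure: Agonist-evoked peak-minus-minimum fluorescence over baseline, integrated ratio, B score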
# MrgX1 agonist – agonists of human MrgX1 receptor. actives 0.44% (n = 310,000). MrgX1-HEK293 cells, Fluo-4 calcium fluorescence, agonist mode; stronger effect = higher value. Q96LB2. B-score at 10 µM;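 active = calcium response B-score plate-corrected fluorescence ratio at least 3 library SD, with starting fluorescence B-score inside 5 SD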
#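 Assay system: stable human MrgX1 HEK293 cell line. Quantity: 15,000 cells per well. Schedule: cells plated overnight, dye loaded 0.5 h 37 °C, 0.5 h room temperature. Detection: Fluo-4 NW calcium-flux fluorescence, kinetic read. Read-out basis: peak-minus-minimum fluorescence over baseline, converted to B scores. Control set: positive and negative control wells on each plate.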
# * hit, by the source's call; i = inactive; . = no result shown.
SMILES,RGS4 inh,MrgX1 allo act,MrgX1 antag,Kir21 block,RGS4 pot,MrgX1 agonist
Cc1c(Nc2nc(-c3ccccc3)cs2)c(=O)n(-c2ccccc2)n1C,i,i,i,-0.98,i,i
Cn1c(=O)n(Cc2ccccc2)c(=O)c2c1nc1n2CCN1Cc1ccco1,i,i,i,0.12,i,i
CC(=O)CC1(O)C(=O)Nc2ccccc21 (stereo unspecified),i,i,i,-0.29,i,i
CCn1c(-c2cc(-c3ccc(C)c(C)c3)nc3ccccc23)n[nH]c1=S,i,i,i,1.2,i,i
CCCn1cnc2cc(NCc3ccc(Br)cc3)ccc21,i,i,i,-0.84,i,i
C=CCOc1ccc(/C=N/NC(=O)C(=O)N2CCCCCC2)cc1OC,i,i,i,0.22,i,i
NC(Cc1c[nH]c2ccc(OCc3ccccc3)cc12)C(=O)O (stereo unspecified),i,i,i,0.05,i,i
O=C(/C=C/c1cccnc1)c1ccc(NC(=O)c2cccc(Br)c2)cc1,i,7.1*,i,-0.33,i,i
CCOC(=O)N1CCN(CC(O)COc2ccccc2C(C)C)CC1 (stereo unspecified),i,i,i,0.17,i,i
COc1ccc(NS(=O)(=O)c2cccc(C(=O)N3CCN(Cc4cc(OC)ccc4OC)CC3)c2)cc1,i,i,i,-1.5,i,i
O=C(C[n+]1ccccc1)Nc1ccc(Oc2ccccc2)cc1,i,i,i,0.79,-7.6*,i
CSc1cccc(NC(=O)CCn2c(=O)c3cccn3c3cccnc32)c1,i,i,i,-0.02,i,i
CC(=O)c1ccc(N2CCN(C(=O)c3cc(-c4ccncc4)nc4ccc(Cl)cc34)CC2)cc1,i,i,i,1.8,-7.4*,i
COc1cccc(NC(=O)c2ccccc2Oc2ccccc2)c1,i,i,i,-0.09,i,i
CCCCCCCCCCOC(=O)C[N+](C)(C)C/C=C(/C)Cl,i,i,-5.3*,-3,i,i
COCCN(C(=O)COC(=O)C12CC3CC(CC(Cl)(C3)C1)C2)c1c(N)n(Cc2ccccc2)c(=O)[nH]c1=O,i,i,i,-0.11,i,i
Cc1c(C)c2c(OCC(=O)NCc3ccncc3)cc3c(c2oc1=O)CCC(C)(C)O3,i,i,i,-0.75,i,i
Cc1cc(C)c(C#N)c(SCC(=O)Nc2ccccc2C(N)=O)n1,i,i,i,-0.97,i,i
O=C1CCCCCCC1Sc1ccccc1[N+](=O)[O-] (stereo unspecified),i,15*,i,0.58,i,i
CC(=O)Nc1ccc(S(=O)(=O)NNC(=O)c2sc(=S)n(C)c2C)cc1,i,i,-4.6*,-0.44,i,i
COc1ccc(S(=O)(=O)NCCSc2ccc(C)cc2)cc1OC,i,i,i,-5.2*,i,i
COc1ccc(Cn2c(C)nc([N+](=O)[O-])c2SCC(=O)O)cc1[N+](=O)[O-],i,i,i,-0.03,i,i
O=c1c2ccccc2nc(N/N=C/c2ccc(O)cc2)n1O,i,i,i,0.36,i,i
CCOC(=O)c1sc(NS(=O)(=O)c2ccc(NC(C)=O)cc2)nc1C,i,i,i,0.45,i,i
CCCc1ccc(C(=O)O/N=C(\N)c2ccccn2)cc1,i,i,i,-0.25,i,i
SMILES,RGS4 inh,MrgX1 allo act,MrgX1 antag,Kir21 block,RGS4 pot,MrgX1 agonist
Cc1ccc(C(C)C)c(OCCCCN2CCNCC2)c1,i,i,i,-6.1*,i,i
COc1ccccc1N1CCN(C(=O)c2cc3c(C)nc4ccccc4c3o2)CC1,i,i,i,-0.02,-7.4*,i
O=C(C1CCOCC1)N1CCCC(N2CCN(c3cccc(Cl)c3)CC2)C1 (stereo unspecified),i,i,i,-0.06,i,i
CCCOc1ccc(N2C(=O)CC(N(CCc3ccc(OC)cc3)C(=O)c3ccccc3)C2=O)cc1 (stereo unspecified),i,i,-4.6*,-1.1,i,i
Cn1c(=O)c([N+](=O)[O-])c(N2CCN(Cc3ccc4c(c3)OCO4)CC2)c2ccccc21,i,i,i,1.1,-7.3*,i
CCN(CC)CCCNC(=O)C1CCN(C(=O)c2cc3sccc3n2Cc2ccc(F)cc2)CC1,i,i,-6*,-1.6,i,i
COc1ccc(OCC(=O)N2CCN(C(=O)COc3ccc(Br)cc3)CC2)cc1,i,i,-4.8*,1,i,i
O=Nc1c(O)n(Cc2ccccc2)c2ccccc12,i,i,i,-5.5,i,i
CCOCCCNc1nc2c(C)cccn2c(=O)c1/C=C1\SC(=S)N(CC(C)C)C1=O,i,i,-6.8*,0.19,i,i
CCOC(=O)C1CCN(C(=O)Nc2ccc3nc(-c4ccco4)c(-c4ccco4)nc3c2)CC1,i,i,-5*,-2.9,i,i
CCn1c(CSCc2ccc(F)cc2)nnc1SCC(=O)NCc1ccccc1,i,i,i,-2.1,i,i
S=C1CCSc2ccc(Cl)cc2N1,i,.,.,0.58,i,.
CCOc1ccc(OCCN2C(=O)c3ccccc3C2=O)cc1,i,i,i,-0.06,i,i
COc1cc(CNC2CCCC2)cc(Cl)c1OCc1ccccc1F,i,i,i,-4.7*,i,i
CCCc1sc(N)nc1-c1ccc(Cl)cc1,i,i,i,-4.3*,-7.4*,i
Nn1c(-c2cccc(Br)c2)n[nH]c1=S,i,i,i,-0.47,i,i
CCCN1CCc2c(sc(NC(=S)NC(=O)c3ccccc3)c2C#N)C1,i,i,i,0.02,i,80*
Cc1nn(-c2ccccc2)c(Cl)c1/C=N/NC(=O)c1ccccc1NS(=O)(=O)c1cccs1,i,i,i,-0.31,i,i
COc1ccc(OC)c(/C=C2\SC(=S)N(Cc3cccnc3)C2=O)c1,i,i,i,-0.34,i,i
O=C(N/C(=C\c1cccnc1)C(=O)N1CCOCC1)c1ccco1,i,i,-5*,-0.78,i,i
CN1CCC(=C(c2ccccc2)c2ccc(Br)cc2)CC1,i,i,i,-8.6*,-7.7*,i
CN1CC2(C)CN(C(c3ccccc3)c3ccccc3)CC(C)(C1)C2O (stereo unspecified),i,i,i,-0.76,i,i
